ChEMBL document CHEMBL1133762, “Aureobasidins: structure-activity relationships for the inhibition of the human MDR1 P-glycoprotein ABC-transporter” (J Med Chem, 2000)
≈ marks a conversion by molar mass, not a printed value.

How the values were obtained:
Saccharomyces cerevisiae [1] = assay: Minimum growth-inhibitory concentration against Saccharomyces cerevisiae ATCC 9763 by agar dilution method by the suspension of a fungi containing ~5 x 10e (7) cells/mL.; assay type: functional
How it was run: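 Agar dilution on Sabouraud–dextrose agar plates with graded compound concentrations. A loopful of yeast suspension (about 5 × 10⁷ cells/mL) was streaked on the surface. Plates were incubated at 30 °C for 3 days. MIC is the lowest concentration with no detectable growth.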

[2] = biological target: P-glycoprotein (ABCB1, MDR1) (Homo sapiens, UniProt P08183); assay: Human MDR1 Pgp inhibitory activity by using standard calcein-AM efflux method with the human leukemia CEM cells.; assay type: cell-based, CCRF-CEM; details: probe calcein-AM; for IC50: human, human leukemia CEM cells
P-glycoprotein (ABCB1, MDR1), sequence (P08183 whole entry): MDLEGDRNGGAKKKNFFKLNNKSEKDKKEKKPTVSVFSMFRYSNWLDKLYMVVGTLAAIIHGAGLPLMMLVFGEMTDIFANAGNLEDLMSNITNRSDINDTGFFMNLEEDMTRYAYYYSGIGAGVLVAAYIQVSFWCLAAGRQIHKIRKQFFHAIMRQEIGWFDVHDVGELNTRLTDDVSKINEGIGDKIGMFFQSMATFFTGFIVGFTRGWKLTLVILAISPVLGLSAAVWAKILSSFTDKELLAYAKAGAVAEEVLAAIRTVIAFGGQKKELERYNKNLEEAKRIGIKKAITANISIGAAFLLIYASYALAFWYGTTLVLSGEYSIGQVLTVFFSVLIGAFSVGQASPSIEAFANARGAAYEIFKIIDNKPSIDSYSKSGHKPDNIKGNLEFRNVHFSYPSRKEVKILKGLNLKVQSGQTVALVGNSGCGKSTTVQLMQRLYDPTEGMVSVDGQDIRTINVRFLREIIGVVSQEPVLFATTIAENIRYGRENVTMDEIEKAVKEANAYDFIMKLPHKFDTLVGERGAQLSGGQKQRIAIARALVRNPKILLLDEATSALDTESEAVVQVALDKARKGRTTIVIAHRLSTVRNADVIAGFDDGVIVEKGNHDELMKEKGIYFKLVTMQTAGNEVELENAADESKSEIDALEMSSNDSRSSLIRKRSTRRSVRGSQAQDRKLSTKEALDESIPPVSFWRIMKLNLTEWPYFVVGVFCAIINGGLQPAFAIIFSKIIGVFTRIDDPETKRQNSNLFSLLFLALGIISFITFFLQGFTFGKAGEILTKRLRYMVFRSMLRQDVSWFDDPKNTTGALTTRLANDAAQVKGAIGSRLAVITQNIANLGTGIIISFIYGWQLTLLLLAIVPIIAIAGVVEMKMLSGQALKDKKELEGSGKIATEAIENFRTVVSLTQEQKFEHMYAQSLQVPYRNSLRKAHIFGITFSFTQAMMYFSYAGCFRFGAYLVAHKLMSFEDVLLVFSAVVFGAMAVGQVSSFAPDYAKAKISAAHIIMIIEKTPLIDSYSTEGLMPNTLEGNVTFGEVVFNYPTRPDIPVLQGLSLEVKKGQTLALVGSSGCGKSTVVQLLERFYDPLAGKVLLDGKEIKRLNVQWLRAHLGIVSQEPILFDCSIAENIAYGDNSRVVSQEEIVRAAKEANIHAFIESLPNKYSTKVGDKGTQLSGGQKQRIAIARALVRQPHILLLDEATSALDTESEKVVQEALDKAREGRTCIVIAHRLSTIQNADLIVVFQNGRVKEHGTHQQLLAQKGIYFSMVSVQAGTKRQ

[3] = biological target: ATP-dependent translocase ABCB1 (Homo sapiens, UniProt P08183); assay: Direct comparison of the antifungal activities with the relative Pgp-inhibitory potencies, calculated by comparing ug/mL IC50(or IC20).; assay type: functional
ATP-dependent translocase ABCB1, sequence (P08183 whole entry): as above

Saccharomyces cerevisiae [4] = assay: Relative antifungal activity (against Saccharomyces cerevisiae) compared to AbA

SMILES | MIC (Saccharomyces cerevisiae [1]) [µg/mL] | IC50 [2] [nM] | IC20 [2] [nM] | Pgp AbA/analogue ratio [3] | antifungal AbA/analogue ratio (Saccharomyces cerevisiae [4])
CC[C@H](C)[C@@H]1NC(=O)[C@@H]2CCCN2C(=O)[C@H](Cc2ccccc2)N(C)C(=O)[C@H](Cc2ccccc2)NC(=O)[C@H](C(C)C)N(C)C(=O)[C@@H]([C@@H](C)CC)OC(=O)[C@H](C(C)(C)O)N(C)C(=O)[C@H](CC(C)C)NC(=O)[C@H](C(C)C)N(C)C1=O | 0.4 (≈ 0.363 µM) | 2270 | 680 |  | 
CC[C@@H](C)[C@@H]1NC(=O)[C@@H]2CCCN2C(=O)[C@H](Cc2ccccc2)N(C)C(=O)[C@H](Cc2ccccc2)NC(=O)[C@H](C(C)C)N(C)C(=O)[C@@H]([C@@H](C)CC)OC(=O)[C@H](C(C)(C)O)N(C)C(=O)[C@H](CC(C)C)NC(=O)C(C(C)C)OC1=O (stereo partly drawn) [listing 1 of 2 here] | > 25 |  |  |  | 
CC[C@H](C)[C@@H]1NC(=O)[C@@H]2CCCN2C(=O)[C@H](Cc2ccccc2)N(C)C(=O)[C@H](Cc2ccccc2)NC(=O)[C@H](C(C)C)N(C)C(=O)[C@@H]([C@@H](C)CC)OC(=O)[C@@H](C(C)(C)O)N(C)C(=O)[C@H](CC(C)C)NC(=O)[C@H](C(C)C)N(C)C1=O | > 25 | 390 | 100 |  | 
CC[C@@H](C)[C@@H]1NC(=O)[C@@H]2CCCN2C(=O)[C@H]([C@H](O)c2ccccc2)N(C)C(=O)[C@H](Cc2ccccc2)NC(=O)[C@H](C(C)C)N(C)C(=O)[C@@H]([C@@H](C)CC)OC(=O)[C@H](C(C)C)N(C)C(=O)[C@H](CC(C)C)NC(=O)[C@H](C(C)C)N(C)C1=O [listing 1 of 2 here] |  | 1360 | 460 | 1.7 | 0.25
CC[C@@H](C)[C@@H]1NC(=O)[C@@H]2CCCN2C(=O)[C@H](Cc2ccccc2)N(C)C(=O)[C@H](Cc2ccccc2)NC(=O)[C@H](C(C)C)N(C)C(=O)[C@@H]([C@@H](C)CC)OC(=O)C(=C(C)C)N(C)C(=O)[C@H](CC(C)C)NC(=O)[C@H](C(C)C)N(C)C1=O [listing 1 of 2 here] | > 25 |  |  |  | 
CC[C@@H](C)[C@@H]1NC(=O)[C@@H]2CCCN2C(=O)[C@H](Cc2ccccc2)N(C)C(=O)[C@H](C2CCCCC2)NC(=O)[C@H](C(C)C)N(C)C(=O)[C@@H]([C@@H](C)CC)OC(=O)[C@H](C(C)(C)O)N(C)C(=O)[C@H](CC(C)C)NC(=O)[C@H](C(C)C)N(C)C1=O [listing 1 of 2 here] | 1.6 (≈ 1.46 µM) |  |  |  | 
CC[C@@H](C)[C@@H]1NC(=O)[C@@H]2CCCN2C(=O)[C@H](Cc2ccccc2)N(C)C(=O)[C@H](Cc2ccccc2)NC(=O)[C@H](C(C)C)N(C)C(=O)[C@@H]([C@@H](C)CC)OC(=O)[C@H](C(C)(C)O)N(C)C(=O)[C@H](CC(C)C)NC(=O)[C@H](C(C)C)NC1=O [listing 1 of 2 here] | 1.6 (≈ 1.47 µM) |  |  |  | 
CC[C@@H](C)[C@@H]1NC(=O)[C@@H]2CCCN2C(=O)[C@H](Cc2ccccc2)N(C)C(=O)[C@H](Cc2ccccc2)NC(=O)[C@H](C(C)C)N(C)C(=O)[C@@H]([C@@H](C)CC)OC(=O)[C@H](C(C)(C)O)N(C)C(=O)[C@H](CC(C)C)NC(=O)[C@H](C(C)C)NC1=O [listing 2 of 2 here] |  | 7550 | 2670 | 0.3 | 0.25
CC[C@@H](C)[C@@H]1NC(=O)[C@@H]2CCCN2C(=O)[C@H](Cc2ccccc2)N(C)C(=O)[C@H](Cc2ccccc2)NC(=O)[C@H](C(C)C)N(C)C(=O)[C@@H]([C@@H](C)CC)OC(=O)[C@H]([C@H](C)CO)N(C)C(=O)[C@H](CC(C)C)NC(=O)[C@H](C(C)C)N(C)C1=O | 6.3 (≈ 5.72 µM) |  |  |  | 
CC[C@@H](C)[C@@H]1NC(=O)CCCCCCCNC(=O)[C@H](C(C)C)N(C)C(=O)[C@@H]([C@@H](C)CC)OC(=O)[C@H](C(C)(C)O)N(C)C(=O)[C@H](CC(C)C)NC(=O)[C@H](C(C)C)N(C)C1=O [listing 1 of 2 here] |  | 7420 | 2630 | 0.4 | < 0.016
CC[C@@H](C)[C@@H]1NC(=O)[C@@H]2CCCN2C(=O)[C@H](Cc2ccccc2)N(C)C(=O)[C@H](Cc2ccccc2)NC(=O)[C@H](C(C)C)N(C)C(=O)[C@@H]([C@@H](C)CC)OC(=O)[C@]2(OC2(C)C)N(C)C(=O)[C@H](CC(C)C)NC(=O)[C@H](C(C)C)N(C)C1=O |  | 1550 | 460 |  | 
CC[C@@H](C)[C@@H]1NC(=O)[C@@H]2CCCN2C(=O)[C@H](Cc2ccccc2)N(C)C(=O)[C@H](Cc2ccccc2)NC(=O)[C@H](C(C)C)N(C)C(=O)[C@@H](C(C)C)OC(=O)[C@H](C(C)(C)O)N(C)C(=O)[C@H](CC(C)C)NC(=O)[C@H](C(C)C)N(C)C1=O | 0.4 (≈ 0.368 µM) |  |  |  | 
CC[C@@H](C)[C@@H]1NC(=O)[C@@H]2CCCN2C(=O)[C@H](Cc2ccccc2)N(C)C(=O)[C@H](C2CCCCC2)NC(=O)[C@H](C(C)C)N(C)C(=O)[C@@H]([C@@H](C)CC)OC(=O)[C@H](C(C)(C)O)N(C)C(=O)[C@H](CC(C)C)NC(=O)[C@H](C(C)C)N(C)C1=O [listing 2 of 2 here] |  | 5880 | 1450 | 0.5 | 0.25
CC[C@@H](C)[C@@H]1NC(=O)[C@@H]2CCCN2C(=O)[C@H]([C@H](O)c2ccccc2)N(C)C(=O)[C@H](Cc2ccccc2)NC(=O)[C@H](C(C)C)N(C)C(=O)[C@@H]([C@@H](C)CC)OC(=O)[C@H](C(C)(C)O)N(C)C(=O)[C@H](CC(C)C)NC(=O)[C@H](C(C)C)N(C)C1=O [listing 1 of 2 here] | 0.8 (≈ 0.716 µM) |  |  |  | 
CC[C@@H](C)[C@@H]1NC(=O)[C@@H]2CCCN2C(=O)[C@H](Cc2ccccc2)N(C)C(=O)[C@H](Cc2ccccc2)NC(=O)[C@H](C(C)C)N(C)C(=O)[C@@H]([C@@H](C)CC)OC(=O)CN(C)C(=O)[C@H](CC(C)C)NC(=O)[C@H](C(C)C)N(C)C1=O |  | 890 | 310 | 2.7 | 
CC[C@@H](C)[C@@H]1NC(=O)[C@@H]2CCCN2C(=O)[C@H]([C@H](O)c2ccccc2)N(C)C(=O)[C@H](Cc2ccccc2)NC(=O)[C@H](C(C)C)N(C)C(=O)[C@@H]([C@@H](C)CC)OC(=O)[C@H](C(C)(C)O)N(C)C(=O)[C@H](CC(C)C)NC(=O)[C@H](C(C)C)N(C)C1=O [listing 2 of 2 here] |  | 2150 | 810 | 1 | 0.5
CC[C@@H](C)[C@@H]1NC(=O)[C@@H]2CCCN2C(=O)[C@H](Cc2ccccc2)N(C)C(=O)[C@H](Cc2ccccc2)NC(=O)[C@H](C(C)C)N(C)C(=O)[C@@H]([C@@H](C)CC)OC(=O)[C@H](C(C)(C)O)N(C)C(=O)[C@H](CC(C)C)NC(=O)C(C(C)C)OC1=O (stereo partly drawn) [listing 2 of 2 here] |  | 1660 | 460 | 1.4 | < 0.016
CC[C@@H](C)[C@@H]1NC(=O)CCCCCCCNC(=O)[C@H](C(C)C)N(C)C(=O)[C@@H]([C@@H](C)CC)OC(=O)[C@H](C(C)(C)O)N(C)C(=O)[C@H](CC(C)C)NC(=O)[C@H](C(C)C)N(C)C1=O [listing 2 of 2 here] | > 25 |  |  |  | 
CC[C@@H](C)[C@@H]1NC(=O)[C@@H]2CCCN2C(=O)[C@H](Cc2ccccc2)N(C)C(=O)[C@H](Cc2ccccc2)NC(=O)[C@H](C(C)C)N(C)C(=O)[C@@H]([C@@H](C)CC)OC(=O)C(=C(C)C)N(C)C(=O)[C@H](CC(C)C)NC(=O)[C@H](C(C)C)N(C)C1=O [listing 2 of 2 here] |  | 180 | 60 | 12.5 | < 0.016
CC[C@@H](C)[C@@H]1NC(=O)[C@@H]2CCCN2C(=O)[C@H]([C@H](O)c2ccccc2)N(C)C(=O)[C@H](Cc2ccccc2)NC(=O)[C@H](C(C)C)N(C)C(=O)[C@@H]([C@@H](C)CC)OC(=O)[C@H](C(C)C)N(C)C(=O)[C@H](CC(C)C)NC(=O)[C@H](C(C)C)N(C)C1=O [listing 2 of 2 here] | 1.7 (≈ 1.54 µM) |  |  |  | 
